Sampled rows, rich in hits. Any-hit rate of the full collection: about 1.9%.
Tb hexokinase: Trypanosoma brucei hexokinase 1 inhibitors, primary screen, biochemical, G6PDH-coupled NADH absorbance, MLSCN library; recombinant TbHK1, G6PDH-coupled NADH A340; inhibition, % at 10 µM; hexokinase 1 [Trypanosoma brucei]; 220,000 tested, 0.11% active;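 active means inhibition of 50% or more in the single-dose primary screen; inactive means inhibition below 50%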
Autophagy HCS: autophagy modulators in MEF cells, primary screen, imaging, high-content, MEF GFP-LC3 | MEF GFP-LC3 puncta imaging; test concentration mostly 10 µM | calls only at 10 µM (by protocol) | 190,000 tested, 0.98% active;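 active means percentage of spot-positive cells more than 3 SD above its plate mean, without a fluorescence outlier flag or 80% toxicity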;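 further: spot-positive cell cutoff set from DMSO-treated cells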
Ins promoter up: insulin promoter activators in MIN6 cells, imaging, high-content screening, mouse beta cells; MIN6 insulin promoter-GFP reporter; stronger effect = higher value; z-score at 5 µM; 190,000 tested, 0.3% active;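 active means z-score above 3 at 5 µM with at least 500 cells counted in the well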
b-catenin transl: modulators of beta-catenin nuclear translocation, primary screen, imaging, HeLa cells, immunofluorescence, high-content; nuclear translocation activity, % at 5 µM; 190,000 tested, 0.3% active; AID 1665, 2009;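 active means nuclear translocation activity above 50% at 5 µM, with a well cell count of 50 or more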;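 further: per-cell ratio of nuclear to cytoplasmic median beta-catenin stain intensity; plate controls were DMSO negative control for no effect and GSK-3 inhibitor IX positive control for full effect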
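Signal – beta-catenin immunofluorescence imaging with DAPI · Test system – human HeLa cell line · Dosing – 5 µM primary single dose, 0.1% DMSO, 0.02–20 µM confirmation series · Measure – % activation, nuclear-to-cytoplasmic median beta-catenin signal ratio per cell · Incubation – 24 h compound exposure at 37°C, 5% CO2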
MT stabilize HCS: microtubule stabilizers in HeLa cells, primary screen, imaging, high-content imaging; % tubulin-high responders, % at 10 µM; HeLa tubulin immunostaining HCS, 24 h; share of cells brighter than vehicle mean+2SD; AID 2205, 2009; 200,000 tested, 0.83% active;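 active means plate Z-score above 3 for both tubulin-high and condensed-nucleus cell shares, with cell loss under 80%, at 10 µM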;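 further: anti alpha tubulin signal scored within the nucleus-defined area of each cell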
An asterisk follows results filed as active; i = inactive; ? = inconclusive; · = no result shown; + = active, no number.

SMILES	Tb hexokinase	Autophagy HCS	Ins promoter up	b-catenin transl	MT stabilize HCS
COc1ccccc1NC(=O)CSc1nnc(-c2ccc(NC(C)=O)cc2)n1C	1	+	0.8	1	4
Cc1ccc(/C=N/NC(=O)CCn2nc(C)cc2C)c(C)c1	-1	i	-0.27	41	27*
O=C(c1cc([N+](=O)[O-])ccc1N1CCCC1)N1CCCC1	2	i	3.1*	0	3
O=C(Cn1c2ccccc2c(=O)c2ccccc21)N/N=C/c1cc([N+](=O)[O-])ccc1N1CCCCC1	-7	+	-0.53	0	3
COCCCN=C1NN=C(c2cc(C)n(-c3ccccc3F)c2C)CS1	-18	i	0.24	92*	19*
CC1(C)c2ccccc2N2CC(=O)NC21/C=C/c1ccco1 (configuration not stated)	-4	i	3.3*	2	1
O=C(Nc1cc(C(F)(F)F)ccc1Cl)C(Sc1nnc(-c2cccs2)o1)c1ccccc1 (configuration not stated)	-9	i	0.16	0	6
CCOc1ccccc1NC(=O)C(NCC1(N2CCCCC2)CCCCC1)c1ccccc1 (configuration not stated)	14	+	-1.2	2	3
CC(=O)Nc1ccc(-c2cc(NC(C)=O)n(-c3ccccc3)n2)cc1	4	i	0.92	0	6
CCOc1ccc(-c2nn(-c3ccccc3)cc2/C=C2\SC(=S)N(C3CCS(=O)(=O)C3)C2=O)cc1 (configuration not stated)	-3	i	-0.99	1	1
O=C(c1ccc(Br)o1)N1CCN(c2ccccc2F)CC1	-9	+	0.21	0	4
COc1ccc2nc(C(C)O)[nH]c2c1 (configuration not stated)	1	i	·	-2	2
O=C(CCSc1nc(-c2ccco2)cc(C(F)(F)F)n1)NCCc1ccccc1	-12	i	-0.16	·	2
CCOC(=O)C1CNc2cc(S(=O)(=O)CC)ccc2O1 (configuration not stated)	5	i	-0.13	0	3
CCCCCCOc1ccc(/C(C)=N/NC2=NCCN2)cc1[N+](=O)[O-]	5	+	-7.3	4	4
COc1ccc(OC)c(C2=NOC(C(=O)NCc3cccs3)C2)c1 (configuration not stated)	-8	i	-0.33	-1	23*
CCOc1ccc(C2=NNC(c3cccs3)=Nc3ccc(OCC)cc32)cc1	-20	i	-0.3	0	2
Cc1c(C#N)c(NC(=O)CCl)n(Cc2ccc(F)cc2)c1C	-3	i	·	-1	6
Cc1ccc2cccc(Oc3ccc([N+](=O)[O-])cc3[N+](=O)[O-])c2n1	-4	i	0.05	·	16*
O=C(COC(=O)CCc1nc2ccccc2c(=O)[nH]1)NC(=O)NC1CCCC1	35	i	0.99	-2	3
Cc1ccc(NC(=O)CN(C)CC(=O)Nc2ccccc2Oc2ccccc2)cc1	3	+	-0.36	0	5
CC(C)(c1ccccc1)c1ccc(OCC(O)CNC2CCN(Cc3ccccc3)CC2)cc1 (configuration not stated)	7	+	?	?	48
Cc1cc(N)n(-c2ccccc2)n1	35	i	-0.52	0	3
Cc1cc(NC(=O)CSc2nnc(C3COc4ccccc4O3)n2N)no1 (configuration not stated)	1	·	1.3	1	·
COc1ccc(C)cc1NC(=O)COC(C)=O	0	i	3.5*	-3	2
SMILES	Tb hexokinase	Autophagy HCS	Ins promoter up	b-catenin transl	MT stabilize HCS
CCc1ccc(C2CC(=O)N(c3cccc(F)c3)C3=C2C(=O)OC3)cc1 (configuration not stated)	-5	i	0.19	-2	7
O=C(COC(=O)CCc1nc2ccccc2c(=O)[nH]1)Nc1ccc2c(c1)OCO2	-7	·	0.2	-2	·
FC(F)(F)c1cccc(-c2ccn3ncnc3n2)c1	-1	i	0.77	0	4
CC(=O)Nc1ccccc1NC(=O)CN(C)S(=O)(=O)c1ccc(C)cc1	1	i	·	·	2
COc1ccc2nc(N3C(=O)/C(=C/c4ccccc4)NC3=S)sc2c1	42	+	0.42	3	4
CCOc1ccc(Nc2nc(Cc3nnc(SCC(=O)NCc4ccco4)n3CC)cs2)cc1	14	i	-0.19	148*	16
COc1ccc(NC(=S)NNC(=O)c2ccccc2OC(F)F)cc1	-4	i	·	16	36*

From PubChem
